From PubChem
GSTO1 counter = blocks human GSTO1 in RBBP9 counter-screen; inhibition, % at 5.96 µM; recombinant GSTO1, activity-based probe fluorescence polarization; hit rate 1.1% among 300,000;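 active = inhibition above the campaign mean inhibition plus 3 SD, cut at about 35% in these data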;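 also: 0% = GSTO1-1 with DMSO and 100% = wells lacking GSTO1-1 enzyme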
Apaf1 inhib = inhibitors of human Apaf-1 apoptosome; O14727; reconstituted apoptosome caspase-3 activity, DEVD-Rh110 fluorescence; inhibition, % at 20 µM; hit rate 0.71% among 330,000; AID 489030; active = inhibition of at least 40% at 20 µM;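 also: plate controls were DMSO wells for no effect and DEVD-CHO caspase inhibitor wells for full effect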
Target sequence (O14727 whole entry, looked up): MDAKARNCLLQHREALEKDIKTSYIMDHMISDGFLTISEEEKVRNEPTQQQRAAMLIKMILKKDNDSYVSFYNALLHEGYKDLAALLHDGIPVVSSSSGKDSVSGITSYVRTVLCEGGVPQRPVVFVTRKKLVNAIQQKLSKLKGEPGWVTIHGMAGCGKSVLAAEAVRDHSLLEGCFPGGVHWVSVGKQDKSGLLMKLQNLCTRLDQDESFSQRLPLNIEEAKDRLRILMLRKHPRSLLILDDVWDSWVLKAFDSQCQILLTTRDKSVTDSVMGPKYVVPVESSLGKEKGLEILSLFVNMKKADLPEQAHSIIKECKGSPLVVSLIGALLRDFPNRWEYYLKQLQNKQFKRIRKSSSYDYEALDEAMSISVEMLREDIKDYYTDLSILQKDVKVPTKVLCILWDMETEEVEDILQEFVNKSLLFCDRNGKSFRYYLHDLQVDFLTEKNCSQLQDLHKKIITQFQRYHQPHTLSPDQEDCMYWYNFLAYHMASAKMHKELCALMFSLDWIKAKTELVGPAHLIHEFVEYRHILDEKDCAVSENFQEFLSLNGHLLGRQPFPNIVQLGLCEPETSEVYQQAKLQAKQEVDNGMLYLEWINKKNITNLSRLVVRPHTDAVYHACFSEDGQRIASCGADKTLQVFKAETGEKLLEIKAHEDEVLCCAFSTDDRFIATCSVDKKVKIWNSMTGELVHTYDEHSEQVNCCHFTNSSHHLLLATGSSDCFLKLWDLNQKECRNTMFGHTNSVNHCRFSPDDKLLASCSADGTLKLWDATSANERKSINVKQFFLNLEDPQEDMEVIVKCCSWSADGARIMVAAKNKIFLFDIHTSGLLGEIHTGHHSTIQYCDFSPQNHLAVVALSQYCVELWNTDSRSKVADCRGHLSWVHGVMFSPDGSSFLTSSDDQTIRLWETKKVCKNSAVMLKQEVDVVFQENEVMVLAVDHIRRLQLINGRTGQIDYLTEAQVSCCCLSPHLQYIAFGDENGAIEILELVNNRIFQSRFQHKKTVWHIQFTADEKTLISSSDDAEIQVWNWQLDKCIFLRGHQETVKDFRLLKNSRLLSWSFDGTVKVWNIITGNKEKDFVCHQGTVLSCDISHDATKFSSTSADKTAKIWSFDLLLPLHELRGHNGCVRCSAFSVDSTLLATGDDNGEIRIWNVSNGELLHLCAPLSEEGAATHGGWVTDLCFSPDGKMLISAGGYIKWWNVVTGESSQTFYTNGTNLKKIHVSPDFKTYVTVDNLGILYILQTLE
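System: Apoptosome proteins | Medium: Hepes pH 7.5 with detergent and BSA | Also added: Cytochrome c trigger plus (Z-DEVD)2-Rh110 caspase-3 substrate | Incubation: 30 min compound preincubation, 50 min activation, room temperature | Detection: Rhodamine 110 fluorescence at Ex 480/Em 540 nm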
HKDC1 inh = blocks human hexokinase HKDC1 activity | recombinant HKDC1, G6PDH/diaphorase resazurin coupled fluorescence | inhibition, % at 20 µM | hit rate 0.16% among 340,000 | AID 493160;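 active = inhibition above about 35% when tested at 20 µM, limit read from the data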;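 also: plate controls were DMSO wells with enzyme for no effect and DMSO wells lacking enzyme for full effect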
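Test system: recombinant HKDC1 (HK5) hexokinase enzyme, produced in-house / Doses: 20 µM test compound, 1% DMSO / Timing: 90 min, room temperature / Detection: G6PDH/diaphorase-coupled fluorescence, 1 mM NADP, 100 µM resazurin, 525/613 nm / Control set: DMSO wells with and without enzyme mix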
SUMO HTRF inh = SUMOylation inhibition. P63279. HTRF SUMOylation assay, SAE1/SAE2 + UBC9, in vitro. inhibition, % at 35 µM. hit rate 0.36% among 290,000. AID 2006; in the data active = inhibition above about 50%, passing the limit was not always enough
DTT redox prof = compounds producing H2O2 with reducing agent – biochemical, NIH compound library profiling, artefact control for MLSCN library redox annotation, primary screen. DTT-dependent redox cycling H2O2, phenol red/HRP absorbance; 100% = 100 µM peroxide control, 0% = buffer. activation, % at 10 µM. hit rate 0.03% among 200,000. AID 878;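 active = activation of at least 50% relative to the plate's high and low controls in the primary single-dose screen; inactive = activation below 50%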;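 also: compound incubated with DTT at 0.8 mM final as the reducing agent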
HKDC1 act conf = confirmation of human HKDC1 activators | shares compounds with HKDC1 inh | recombinant HKDC1, G6PDH/diaphorase resazurin fluorescence; active compounds read low | inhibition, % at 20 µM | hit rate 14% among 740 | AID 504708;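 active = inhibition at or below a set negative limit, negative inhibition meaning the enzyme was activated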
An asterisk follows results filed as active; i = inactive; . = no result given. Only some compounds are listed: those with a hit (about 1.4% of all), similar ones and a draw of the others.

SMILES	GSTO1 counter	Apaf1 inhib	HKDC1 inh	SUMO HTRF inh	DTT redox prof	HKDC1 act conf
Cc1cccc(CC(=O)Nc2ccc(C(=O)N3CCOCC3)cc2)c1	0	-2	-6	-11	.	.
N#CCCN(C(=O)COC(=O)COc1ccccc1Cc1ccccc1)c1ccccc1	.	14	-1	.	.	.
Cc1ccc(C(=O)N2CCCC(C(F)(F)F)C2)cc1S(=O)(=O)N1CCCCC1 (configuration not stated)	2	13	-2	.	.	.
COc1ccc(CCn2c(Br)nc3c2c(=O)[nH]c(=O)n3C)cc1	8	-3	-1	-10	1	.
CC1=NN(CCC#N)C(=O)/C1=C/c1ccc(N(C)C)cc1	23	-2	0	-14	0	.
COc1ccc2c(c1)CCc1c(C(=O)N3CCCc4ccccc43)noc1-2	-52	13	38*	9	3	-26
O=C(Nc1cc(S(=O)(=O)N2CCOCC2)ccc1N1CCOCC1)c1cccs1	.	-2	-6	.	.	.
CCc1ccc2c(c1)C(=O)c1ccccc1C2=O	3	11	13	4	0	.
CCN(CC)c1ccc(NC(=O)c2ccccc2F)cc1S(=O)(=O)Nc1ccccc1OC	-7	1	-5	-12	0	.
COC(=O)c1ccc(NCc2c(O)ccc(O)c2Br)cc1Cl	.	.	45*	.	.	21
O=C1/C(=C\c2ccc([N+](=O)[O-])cc2)CCc2ccccc21	4	-4	4	4	1	.
COc1cc(/C=C2\SC(c3ccc(C)cc3)=NC2=O)ccc1O	5	-1	33	-36	0	32
CCN(C(=O)CSc1nnc(-c2ccccc2)n1C)C1CCS(=O)(=O)C1 (configuration not stated)	3	-15	-5	-1	-1	.
COc1cccc(-c2cc(C(=O)Nc3ccc(N(C)C(C)=O)cc3)c3cc(Br)ccc3n2)c1	-28	0	1	.	.	.
O=C1C(=O)c2c(ccc3ccccc23)-c2ccccc21	.	.	33	.	.	-7
CC(C)Oc1ccc(C(CC(=O)O)NC(=O)C(Sc2ccccc2)c2ccccc2)cc1 (configuration not stated)	1	6	-7	-3	4	.
NS(=O)(=O)c1ccc(CCNC(=O)c2ccc(Cn3c(=O)[nH]c4ccccc4c3=O)cc2)cc1	-28	3	-7	25	-2	.
O=C(NCc1ccccn1)c1cc(S(=O)(=O)N2CCN(c3ccccc3)CC2)ccc1Cl	9	9	73*	15	0	-3
CCCCCCCCCC(=O)NNC(=O)c1c(O)c2ccccc2n(CC)c1=O	-3	12	-41	-16	-1	-21
Cc1cc(C(=O)N=Nc2c(O)n(C(C)C)c3ccccc23)n[nH]1	-1	5	40*	17	0	34
CCCCNCCOCCOc1ccccc1-c1ccccc1	-1	16	-59	18	0	-7
CN(C)C(=O)/C(C#N)=C\c1cc(Br)c(Sc2ccc(Cl)cc2)o1	16	.	35*	-18	2	14
CCOc1ccc(N(CC(=O)NC2CCCCC2)C(=O)CCC(=O)Nc2cc(C)ccn2)cc1	0	11	1	8	.	.
O=S(=O)(c1cc(Cl)cc(Cl)c1O)N1CCC2(CC1)OCCO2	4	10	34	5	.	-12
Cc1ccc(Sc2ccc(/C=C3/C(=O)NN(c4ccccc4)C3=O)o2)cc1	17	7	35*	17	.	20
SMILES	GSTO1 counter	Apaf1 inhib	HKDC1 inh	SUMO HTRF inh	DTT redox prof	HKDC1 act conf
O=C(C1CCCC1)N1CCN(S(=O)(=O)c2cccc(Cl)c2Cl)CC1	34	1	6	10	.	.
Cc1ccc2nc(-c3cccc(N)c3)[nH]c2c1	2	-3	5	22	1	.
O=C1c2cc(CO)cc(O)c2C(=O)c2c(O[C@@H]3OC(CO)[C@@H](O)[C@@H](O)[C@@H]3O)cccc21 (some centres not stated)	7	-4	9	.	.	.
CC(C)(C=O)C1=CC(=O)c2ccccc2C1=O	49*	.	51*	22	0	41
O=C(N/N=C/c1ccc(O)cc1O)/C(=C/c1ccccc1)CCO	9	-19	-40	-7	0	-19
CC1=NOC(=O)/C1=C\c1ccc(-c2cc(Cl)ccc2Cl)o1	6	22	57*	.	3	10
O=C(Nc1nc(-c2ccccc2)nc2ccccc12)c1ccc(F)cc1	2	-13	0	20	-2	.
COC(=O)[C@]1(Cc2ccccc2)N[C@H](CN(C)C(=O)Nc2ccc(Cl)cc2)[C@@H]2C(=O)N(C)C(=O)[C@@H]21	.	5	3	.	.	.
c1ccc2[nH]c(CCCc3nc4ccccc4[nH]3)nc2c1	8	7	1	7	.	.
Cn1c2ccccc2c(=O)c2c(=O)n(-c3ccc(F)cc3)c(-c3cccs3)nc21	-1	13	68*	14	.	66
Cc1cc(C(=O)COC(=O)c2cc(O)c3ccccc3c2O)c(C)n1CC1CCCO1 (configuration not stated)	.	.	47*	36	0	15
COc1ccc(-c2cc(-c3ccccc3)c(C#N)c(S(C)=O)n2)cc1 (configuration not stated)	-32	22	1	40	0	.
CCOc1cccc(CNn2cnnc2)c1OCc1ccccc1Cl	2	-8	-6	2	-4	.
Cc1nn(C)c(C)c1NS(=O)(=O)c1c(C)n[nH]c1C	.	10	-5	.	.	.
CCCCC[C@H](O)/C=C/[C@@H]1[C@@H](C/C=C\CCCC(=O)OC)[C@@H](O)C[C@H]1O	7	0	77*	.	0	61
Cc1ccccc1/C=C/C(=O)c1ccc([N+](=O)[O-])o1	24	21	46*	.	.	36
C=CC(=O)N1C/C(=C/c2ccc(Cl)cc2)C(=O)/C(=C\c2ccc(Cl)cc2)C1	.	.	45*	.	.	10
Cc1ccc(-n2c3nc(=O)[nH]c(=O)c-3cc3cc([N+](=O)[O-])ccc32)cc1C	8	19	61*	10	0	65
Cn1c(-c2ccccc2)c(C(=O)CC#N)c2ccccc21	-6	2	-45	18	-2	-42*
CC(C)(C)N=C1NN=C(c2ccc(S(=O)(=O)N3CCCCC3)cc2)CS1	-3	18	-67	.	.	-32
O=C(COc1ccccc1)Nc1ccc2oc(=O)ccc2c1	2	8	-2	14	.	.
COc1ccc(OC)c2[nH]c(=O)c(CCNC(=O)c3ccc(S(=O)(=O)N4CCCC4)cc3)cc12	-1	3	33	5	0	32
COc1ccc(NC(=O)CSc2ccc(-c3ccco3)nn2)cc1OC	4	-3	43*	12	.	44
CC1(C)C2CCC(C2)C1C/C=N/NC(N)=S (configuration not stated)	5	-16	0	13	.	.
COc1cc(NC(=O)CN(C)S(=O)(=O)c2ccc3c(c2)CC(C)N3C(C)=O)cc(OC)c1OC (configuration not stated)	-5	0	-3	-13	.	.
NC(=S)N/N=C/c1ccc(Br)o1	9	-19	-55	16	0	-10
CCN(CC)C(=O)c1ccc(C(=O)c2c(C)cc(C)cc2C)cc1	18	8	39*	-5	1	-40*
